According to ChEMBL document CHEMBL5678799 (Biochem J, 2009):
Active and inactive are the calls of the source. The calls are words filed in the database; no cut-off is given here.

How the values were obtained:
[1] = target: Serine/threonine-protein kinase BRSK2 (Homo sapiens) (UniProt Q8IWQ3); experiment: (§1) Inhibition of recombinant human N-terminal His6-tagged BRSK2 (2 to 674 residues) expressed in baculovirus infected Sf21 cells assessed as remaining activity at 10 uM using KKLNRTLSFAEPG as substrate incubated for 30 mins in presence of [gamma-33P]ATP by filter binding method relative to control
Procedure, shortened: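 Assays ran 30 min at 21 °C, robotically and in the linear range. Remaining activity is given relative to incubations lacking compound, as the average of triplicate determinations ± S.D.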

[2] = target: AMPK alpha1/beta2/gamma1 (Homo sapiens) (UniProt O43741+P54619+Q13131); experiment: as §1, with “recombinant” for “recombinant human”, “human AMPKalpha1 (11” for “BRSK2 (2”, “559 residues)/AMPKbeta2 (1 to 272 residues)/AMPKgamma1 (1 to 331” for “674”, “SAMS” for “KKLNRTLSFAEPG”
Procedure, shortened: (§2)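 Run robotically for 30 min at 21 °C under linear conditions. Compound at 1 or 10 µM. Percentage activity remaining versus control without compound, triplicate mean ± S.D.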

[3] = target: Dual specificity tyrosine-phosphorylation-regulated kinase 2 (Homo sapiens) (UniProt Q92630); experiment: Inhibition of recombinant human N-terminal GST-tagged DYRK2 (3 to 528 residues) expressed in Escherichia coli assessed as remaining activity at 1 uM using KKISGRLSPIMTEQ as substrate incubated for 30 mins in presence of [gamma-33P]ATP by filter binding method relative to control; procedure, shortened: as §2
[4] = target: Mitogen-activated protein kinase 1 (Homo sapiens) (UniProt P28482); experiment: Inhibition of recombinant human N-terminal GST-tagged ERK2 (2 to 360 residues) expressed in Escherichia coli assessed as remaining activity at 1 uM using MBP as substrate incubated for 30 mins in presence of [gamma-33P]ATP by filter binding method relative to control
Procedure, shortened: (§3)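 Incubation was 30 min at room temperature (21 °C) under conditions linear with time and enzyme amount. Activity is reported as percent of control lacking compound, triplicate mean ± S.D.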

[5] = target: Maternal embryonic leucine zipper kinase (Homo sapiens) (UniProt Q14680); experiment: Inhibition of recombinant human N-terminal GST/C-terminal His6-tagged MELK (2 to 651 residues) expressed in Escherichia coli assessed as remaining activity at 1 uM using KKLNRTLSFAEPG as substrate incubated for 30 mins in presence of [gamma-33P]ATP by filter binding method relative to control; procedure, shortened: as §3
[6] = target: Glycogen synthase kinase-3 beta (Homo sapiens) (UniProt P49841); experiment: Inhibition of recombinant human His6-tagged GSK3beta (2 to 420 residues) expressed in baculovirus infected Sf21 cells assessed as remaining activity at 10 uM using phospho-GS2 peptide as substrate incubated for 30 mins in presence of [gamma-33P]ATP by filter binding method relative to control
Procedure, shortened: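 Radiometric kinase panel run robotically at 21 °C for 30 min, linear in time and enzyme. […] Activity expressed as percentage of control without inhibitor; triplicate determinations.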

[7] = target: Homeodomain-interacting protein kinase 2 (Homo sapiens) (UniProt Q9H2X6); experiment: Inhibition of recombinant human N-terminal GST-tagged HIPK2 (165 to 564 residues) expressed in Escherichia coli assessed as remaining activity at 10 uM using MBP as substrate incubated for 30 mins in presence of [gamma-33P]ATP by filter binding method relative to control
Procedure, shortened: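 Radiometric kinase panel run robotically at room temperature (21 °C) for 30 min, linear in time and enzyme. […] Activity is expressed as percent of control without compound, from triplicate determinations ± S.D.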

[8] = target: Tyrosine-protein kinase SYK (Homo sapiens) (UniProt P43405); experiment: Inhibition of recombinant human N-terminal His6-tagged SYK (1 to 635 residues) expressed in baculovirus infected Sf21 cells assessed as remaining activity at 10 uM using Poly (Glu,Tyr) as substrate incubated for 30 mins in presence of [gamma-33P]ATP by filter binding assay relative to control
Homo sapiens = species: Homo sapiens; experiment: Inhibition of choline kinase (unknown origin) assessed as remaining activity at 1 uM using choline as substrate incubated for 30 mins in presence of ATP by Kinase Glo assay relative to control
Procedure, shortened: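 Choline kinase assayed with 1 mM choline, 1 μM ATP in 25 mM glycine/NaOH pH 8.5, 67 mM KCl, 5 mM MgCl2, 1 mM DTT, 30 min at room temperature. Stopped with Kinase-Glo Plus, luminescence read after 10 min. Activity relative to control, triplicate.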

[9] = target: Sphingosine kinase 1 (Homo sapiens) (UniProt Q9NYA1); experiment: Inhibition of SPHK1 (unknown origin) assessed as remaining activity at 1 uM using sphingosine as substrate incubated for 30 mins in presence of ATP relative to control
Procedure, shortened: (§4)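 SPHK1 assayed with 10 μM sphingosine, 10 μM ATP in 50 mM Tris/HCl pH 7.5, 150 mM NaCl, 5 mM MgCl2, 1 mM EGTA, 1 mM DTT, 30 min at room temperature. ATP remaining read by Kinase-Glo Plus luminescence after 10 min. Activity as % of control, triplicate.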

[10] = target: Sphingosine kinase 1 (Homo sapiens) (UniProt Q9NYA1); experiment: Inhibition of SPHK1 (unknown origin) assessed as remaining activity at 10 uM using sphingosine as substrate incubated for 30 mins in presence of ATP relative to control; procedure, shortened: as §4
MEF = experiment: Inhibition of mTORC2 in serum starved Rictor knockout MEF cells assessed as reduction IGF1-stimulated AKT phosphorylation at Thr308 residue at 100 to 1000 nM incubated for 20 mins by immunoblot analysis; type: cell-based; details: Mus musculus, dose 100-1000 nM
Procedure, shortened: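 Serum withdrawn 16 h. Inhibitor or vehicle given 30 min before stimulation with 50 ng/ml IGF-1 for 20 min. Lysed in Tris lysis buffer and immunoblotted for Akt Thr308 phosphorylation with ECL detection. Applies to HEK-293 and to wild-type, Rictor, Sin1 or mLST8 knockout MEFs. Three independent experiments.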

[11] = target: T1, Mitogen-activated protein kinase; ERK1/ERK2 (Homo sapiens) (UniProt P27361+P28482); experiment: Inhibition of ERK1/2 in serum starved/PMA-stimulated HEK293 cells assessed as reduction in RSK activity at 1 uM using crosstide as substrate incubated for 30 mins in presence of [32P]-ATP by liquid-scintillation counting method; type: cell-based
[12] = target: T1, Mitogen-activated protein kinase; ERK1/ERK2 (Homo sapiens); experiment: Inhibition of ERK1/2 in serum starved/PMA-stimulated HEK293 cells assessed as reduction in ERK1/2 phosphorylation at T202/Y204 residues at 1 uM incubated for 30 mins by immunoblot analysis; type: cell-based
mTORC1 (Homo sapiens) [13] = target: T2, mTORC1 (Homo sapiens) (UniProt P42345+Q8N122+Q9BVC4); details: HEK293, dose 30.0 nM, time 30.0 min
mTORC1 (Homo sapiens) [14] = target: T2, mTORC1 (Homo sapiens); details: HEK293, dose 300.0 nM, time 30.0 min
mTORC1 (Homo sapiens) [15] = target: T2, mTORC1 (Homo sapiens); details: HEK293, dose 100-300 nM, time 30.0 min

T2 sequence (Q8N122 whole entry, looked up, other chains not shown): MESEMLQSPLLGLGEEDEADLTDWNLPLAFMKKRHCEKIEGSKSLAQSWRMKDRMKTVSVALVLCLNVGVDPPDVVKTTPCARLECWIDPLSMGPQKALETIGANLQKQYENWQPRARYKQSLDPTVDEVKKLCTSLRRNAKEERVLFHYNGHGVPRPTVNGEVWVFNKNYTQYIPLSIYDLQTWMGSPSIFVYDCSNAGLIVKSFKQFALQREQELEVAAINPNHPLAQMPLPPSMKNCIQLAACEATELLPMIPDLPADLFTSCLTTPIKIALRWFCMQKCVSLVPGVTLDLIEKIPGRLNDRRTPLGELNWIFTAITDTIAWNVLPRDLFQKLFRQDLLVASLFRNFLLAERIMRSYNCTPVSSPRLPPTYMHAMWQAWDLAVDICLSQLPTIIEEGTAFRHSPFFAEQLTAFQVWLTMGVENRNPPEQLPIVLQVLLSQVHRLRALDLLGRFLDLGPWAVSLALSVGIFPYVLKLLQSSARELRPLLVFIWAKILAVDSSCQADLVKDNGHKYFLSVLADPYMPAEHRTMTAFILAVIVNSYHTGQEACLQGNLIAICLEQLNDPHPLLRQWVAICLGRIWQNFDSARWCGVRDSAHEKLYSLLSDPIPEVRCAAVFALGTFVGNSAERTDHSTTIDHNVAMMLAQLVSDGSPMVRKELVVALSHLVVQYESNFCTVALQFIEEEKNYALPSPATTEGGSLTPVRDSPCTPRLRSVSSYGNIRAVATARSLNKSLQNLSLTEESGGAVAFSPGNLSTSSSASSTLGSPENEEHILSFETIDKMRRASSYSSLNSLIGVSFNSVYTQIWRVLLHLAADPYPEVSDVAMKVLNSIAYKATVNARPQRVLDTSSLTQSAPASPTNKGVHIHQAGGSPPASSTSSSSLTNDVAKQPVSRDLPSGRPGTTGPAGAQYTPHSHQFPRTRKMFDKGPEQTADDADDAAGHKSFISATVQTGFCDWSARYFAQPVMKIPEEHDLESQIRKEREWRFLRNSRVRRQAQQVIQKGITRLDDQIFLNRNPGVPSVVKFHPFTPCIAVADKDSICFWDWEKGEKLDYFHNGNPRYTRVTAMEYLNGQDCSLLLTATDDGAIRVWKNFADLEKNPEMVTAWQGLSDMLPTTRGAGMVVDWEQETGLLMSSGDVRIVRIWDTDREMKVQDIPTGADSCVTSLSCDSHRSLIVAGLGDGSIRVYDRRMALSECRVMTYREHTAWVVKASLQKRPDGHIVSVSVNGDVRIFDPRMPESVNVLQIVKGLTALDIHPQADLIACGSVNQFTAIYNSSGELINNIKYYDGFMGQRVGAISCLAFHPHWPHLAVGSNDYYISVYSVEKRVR
T2 sequence (Q9BVC4 whole entry, looked up, other chains not shown): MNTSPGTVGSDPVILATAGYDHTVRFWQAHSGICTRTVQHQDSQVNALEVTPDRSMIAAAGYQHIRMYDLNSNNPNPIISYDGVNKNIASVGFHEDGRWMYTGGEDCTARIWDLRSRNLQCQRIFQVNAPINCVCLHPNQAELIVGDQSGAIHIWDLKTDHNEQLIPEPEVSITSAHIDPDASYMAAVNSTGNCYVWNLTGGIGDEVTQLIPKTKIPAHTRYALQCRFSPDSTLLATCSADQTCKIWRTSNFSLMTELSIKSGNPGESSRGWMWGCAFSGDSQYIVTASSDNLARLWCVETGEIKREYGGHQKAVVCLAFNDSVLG
Sequence of Sphingosine kinase 1 (Homo sapiens) (Q9NYA1 whole entry): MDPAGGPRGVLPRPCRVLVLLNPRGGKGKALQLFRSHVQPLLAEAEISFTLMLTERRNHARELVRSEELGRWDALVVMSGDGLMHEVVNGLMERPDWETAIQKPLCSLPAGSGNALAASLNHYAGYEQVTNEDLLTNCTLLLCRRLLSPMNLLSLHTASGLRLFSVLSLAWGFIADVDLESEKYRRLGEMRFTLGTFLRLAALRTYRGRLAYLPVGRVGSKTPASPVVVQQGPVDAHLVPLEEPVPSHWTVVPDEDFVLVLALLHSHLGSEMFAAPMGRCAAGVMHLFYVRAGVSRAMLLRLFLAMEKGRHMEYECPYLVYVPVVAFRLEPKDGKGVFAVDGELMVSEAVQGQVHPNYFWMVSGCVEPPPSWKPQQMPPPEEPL
T1 sequence (P27361 whole entry, looked up): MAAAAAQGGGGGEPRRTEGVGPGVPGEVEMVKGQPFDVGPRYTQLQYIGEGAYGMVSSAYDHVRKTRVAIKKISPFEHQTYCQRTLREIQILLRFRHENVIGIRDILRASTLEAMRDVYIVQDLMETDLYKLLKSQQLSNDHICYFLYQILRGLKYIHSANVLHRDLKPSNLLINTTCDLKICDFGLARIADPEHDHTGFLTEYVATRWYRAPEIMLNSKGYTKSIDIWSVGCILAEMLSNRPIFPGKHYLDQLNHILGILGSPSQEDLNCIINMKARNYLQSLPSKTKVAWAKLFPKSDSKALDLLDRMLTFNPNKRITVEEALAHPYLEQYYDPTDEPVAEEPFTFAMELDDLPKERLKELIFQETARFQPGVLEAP
T1 sequence (P28482 whole entry, looked up): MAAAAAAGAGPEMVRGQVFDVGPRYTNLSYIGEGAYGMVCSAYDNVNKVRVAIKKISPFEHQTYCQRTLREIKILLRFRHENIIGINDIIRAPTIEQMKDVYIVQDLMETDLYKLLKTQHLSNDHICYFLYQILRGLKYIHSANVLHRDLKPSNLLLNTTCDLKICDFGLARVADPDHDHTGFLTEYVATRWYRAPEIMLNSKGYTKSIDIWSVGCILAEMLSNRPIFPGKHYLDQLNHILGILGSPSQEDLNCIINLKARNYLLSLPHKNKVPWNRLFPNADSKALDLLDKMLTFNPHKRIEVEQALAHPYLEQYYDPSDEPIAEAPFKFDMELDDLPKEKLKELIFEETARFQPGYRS
Sequence of Glycogen synthase kinase-3 beta (Homo sapiens) (P49841 whole entry, looked up, the tested form may be a part): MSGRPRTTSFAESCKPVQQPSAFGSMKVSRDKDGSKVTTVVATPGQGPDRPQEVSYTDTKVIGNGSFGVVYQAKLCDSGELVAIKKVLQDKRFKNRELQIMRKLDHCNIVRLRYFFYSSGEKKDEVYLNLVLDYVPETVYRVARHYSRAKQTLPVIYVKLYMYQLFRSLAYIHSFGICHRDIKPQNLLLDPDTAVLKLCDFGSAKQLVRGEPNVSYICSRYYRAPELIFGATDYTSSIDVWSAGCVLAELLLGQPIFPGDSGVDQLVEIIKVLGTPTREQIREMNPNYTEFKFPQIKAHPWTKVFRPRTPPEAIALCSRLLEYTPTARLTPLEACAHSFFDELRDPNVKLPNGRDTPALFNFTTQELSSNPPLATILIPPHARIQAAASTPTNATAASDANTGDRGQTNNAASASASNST
Sequence of AMPK alpha1/beta2/gamma1 (Homo sapiens) (O43741 whole entry, looked up, the tested form may be a part): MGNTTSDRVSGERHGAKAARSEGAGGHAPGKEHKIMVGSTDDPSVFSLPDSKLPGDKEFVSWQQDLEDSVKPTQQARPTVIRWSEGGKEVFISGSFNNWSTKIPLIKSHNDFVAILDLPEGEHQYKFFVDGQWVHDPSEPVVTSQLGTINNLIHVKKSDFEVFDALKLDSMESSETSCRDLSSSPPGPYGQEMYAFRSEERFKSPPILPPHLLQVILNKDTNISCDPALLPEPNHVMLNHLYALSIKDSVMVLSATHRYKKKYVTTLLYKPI
Sequence of AMPK alpha1/beta2/gamma1 (Homo sapiens) (P54619 whole entry, looked up, the tested form may be a part): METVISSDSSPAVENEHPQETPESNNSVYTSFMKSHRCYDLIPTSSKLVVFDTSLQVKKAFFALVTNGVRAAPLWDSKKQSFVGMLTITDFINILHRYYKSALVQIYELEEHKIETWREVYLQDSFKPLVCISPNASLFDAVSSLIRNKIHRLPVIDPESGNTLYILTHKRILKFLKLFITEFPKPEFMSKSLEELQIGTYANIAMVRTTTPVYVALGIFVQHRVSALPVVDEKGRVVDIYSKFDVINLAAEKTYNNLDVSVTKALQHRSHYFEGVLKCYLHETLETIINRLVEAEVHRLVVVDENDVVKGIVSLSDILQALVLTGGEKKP
Sequence of AMPK alpha1/beta2/gamma1 (Homo sapiens) (Q13131 whole entry, looked up, the tested form may be a part): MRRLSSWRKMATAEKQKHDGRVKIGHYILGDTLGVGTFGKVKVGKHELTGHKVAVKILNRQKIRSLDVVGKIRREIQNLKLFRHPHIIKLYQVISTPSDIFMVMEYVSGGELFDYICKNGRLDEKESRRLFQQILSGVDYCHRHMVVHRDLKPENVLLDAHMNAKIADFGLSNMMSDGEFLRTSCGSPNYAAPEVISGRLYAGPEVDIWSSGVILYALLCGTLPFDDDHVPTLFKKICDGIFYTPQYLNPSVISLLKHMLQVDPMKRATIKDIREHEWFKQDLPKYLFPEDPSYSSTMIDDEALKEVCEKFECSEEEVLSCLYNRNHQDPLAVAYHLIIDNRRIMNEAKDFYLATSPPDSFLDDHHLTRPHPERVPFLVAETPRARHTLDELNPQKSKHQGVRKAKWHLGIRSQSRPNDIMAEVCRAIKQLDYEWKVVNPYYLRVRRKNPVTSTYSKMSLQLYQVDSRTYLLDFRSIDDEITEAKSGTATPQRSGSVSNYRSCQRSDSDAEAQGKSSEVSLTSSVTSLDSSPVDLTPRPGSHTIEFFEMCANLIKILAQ
Sequence of Mitogen-activated protein kinase 1 (Homo sapiens) (P28482 whole entry, the tested form may be a part): as the sequence (P28482 whole entry, looked up) above

Q: How did the Activity [1] turn out when `COc1ccc(-c2ccc3c(N4CCOCC4)nc(N4C[C@@H](C)O[C@@H](C)C4)nc3n2)cc1CO` [Ku-0063794] was run?
A: The Activity was 72%.

Q: What about the Activity [2] of the same compound?
A: Its Activity is 106%.

Q: What about the Activity [3] of the same compound?
A: The Activity was 92%.

Q: What about the Activity [4] of the same compound?
A: Its Activity is 102%.

Q: What about the Activity [5] of the same compound?
A: Its Activity is 91%.

Q: What about the Activity [6] of the same compound?
A: Its Activity is 91%.

Q: And the Activity [7]?
A: The Activity was 89%.

Q: And the Activity [8]?
A: Its Activity is 83%.

Q: What about the Activity (Homo sapiens) of the same compound?
A: Its Activity is 102%.

Q: And the Activity [9]?
A: The Activity was 108%.

Q: What about the Activity [10] of the same compound?
A: Its Activity is 99%.

Q: And the inhibition (MEF)?
A: The inhibition was “Active”.

Q: And the inhibition [11]?
A: Its inhibition is “inactive”.

Q: And the inhibition [12]?
A: Its inhibition is “inactive”.

Q: And the inhibition (mTORC1 (Homo sapiens) [13])?
A: The inhibition was 90%.

Q: What about the inhibition (mTORC1 (Homo sapiens) [14]) of the same compound?
A: The inhibition was 90%.

Q: And the inhibition (mTORC1 (Homo sapiens) [15])?
A: Its inhibition is 100%.
